Experimental data gathered from unrelated publications.
Each line is one published result; the experiments were not run side by side.

Cc1cnc(NC2CCOCC2)nc1-n1cnc(C(=O)NC(CN)c2cc(F)cc(Cl)c2)c1 (stereo not drawn)  remaining activity (Tyrosine-protein kinase ABL1 (ABL1, Homo sapiens, UniProt P00519, M351T); enzyme activity; inhibitor; radiometric; 1 µM): 95%
CCCOc1ccc(OC)c(F)c1C(=O)c1ccc(C(=O)N[C@@H]2CNC[C@H]2NC(=O)c2ccc3[nH]ncc3c2)cc1  remaining activity (Tyrosine-protein kinase ABL1 (ABL1, Homo sapiens, UniProt P00519, T315I); enzyme activity; inhibitor; 10 µM): 85%
Nc1ncnc2occ(-c3ccc(NC(=O)Nc4cc(C(F)(F)F)ccc4F)cc3)c12  remaining signal (Tyrosine-protein kinase ABL1, phosphorylated (ABL1, Homo sapiens, UniProt P00519, F317L); cell-free assay; inhibitor; 20 µM): 9.2%
COc1ccc2c(c1)O[C@H](c1ccc(OC)c(OC)c1)C[C@@H]2NC(=O)C1(c2ccc3c(c2)OC(F)(F)O3)CC1  remaining binding (Tyrosine-protein kinase ABL1, phosphorylated (ABL1, Homo sapiens, UniProt P00519, M351T); cell-free assay; competition with immobilised ligand; 1 µM): 88%
N[C@@H]1CCN(c2nccc(-c3cnn4ncccc34)n2)C1  remaining binding (Tyrosine-protein kinase ABL1, non-phosphorylated (ABL1, Homo sapiens, UniProt P00519); binding; competition with immobilised ligand; 1 µM): 100%
C[C@@]1(Cc2ccc(C#N)cc2)C(=O)N(c2cc(Cl)cc(Cl)c2)c2ncc(C(=O)NC3(c4nc(C5CCC5)no4)CC3)n21  remaining binding (Tyrosine-protein kinase ABL1, non-phosphorylated (ABL1, Homo sapiens, UniProt P00519, T315I); cell-free assay; competition with immobilised ligand; 1 µM): 100%
COc1cc(-c2cc(-c3ccc(N4CCNCC4)cc3)cnc2N)cc(OC)c1OC  inhibition (Tyrosine-protein kinase ABL1 (ABL1, Homo sapiens, UniProt P00519, E255K); enzyme activity; inhibitor; 1 µM): 94%
Cc1cc(NC(=O)c2cccc3cc(-c4cccc5[nH]nc(N)c45)ccc23)ccc1F  activity vs control (Tyrosine-protein kinase ABL1 (ABL1, Homo sapiens, UniProt P00519, Q252H); enzyme activity; inhibitor; 0.1 µM): 88%
N#Cc1ccc(Nc2ccc3[nH]c(=O)[nH]c3c2)c(Cl)c1  remaining binding (Tyrosine-protein kinase ABL1, phosphorylated (ABL1, Homo sapiens, UniProt P00519, H396P); cell-free assay; competition with immobilised ligand; 1 µM): 95%
